Test results as given in ChEMBL document CHEMBL4834479, “Discovery of the first chemical tools to regulate MKK3-mediated MYC activation in cancer” (Bioorg Med Chem, 2021).
The source made the active and inactive calls. The rule behind the calls is not given here.

What was measured:
[1] = target: T1, MAP2K3/Myc proto-oncogene protein (Homo sapiens, UniProt P01106+P46734); test: Disruption of interaction between human recombinant GST-tagged MKK3/VF-tagged MYC expressed in HEK293T cells measured after 2 hrs by TR-FRET assay; assay type: cell-based
[2] = target: T2, MAP2K3/Myc proto-oncogene protein (Homo sapiens) (UniProt P46734+P01106); test: Disruption of interaction between human recombinant GST-tagged MKK3/VF-tagged MYC expressed in HEK293T cells at 20 uM measured after 2 hrs by TR-FRET assay; assay type: cell-based
[3] = target: DNA (cytosine-5)-methyltransferase 1 (Homo sapiens, UniProt P26358); test: Inhibition of DNMT (unknown origin) by densitometric analysis
[4] = target: T2, MAP2K3/Myc proto-oncogene protein (Homo sapiens); test: Disruption of interaction between human recombinant GST-tagged MKK3/VF-tagged MYC expressed in HEK293T cells up to 100 uM measured after 2 hrs by TR-FRET assay; assay type: cell-based; conditions: dose microM <=100, time 2.0 hrs
[5] = target: T2, MAP2K3/Myc proto-oncogene protein (Homo sapiens); test: Disruption of MKK3/MYC protein-protein interaction in human HCT-116 cells transfected with VF-tagged MKK3 assessed as inhibition of MYC transcriptional activity at 0.5 to 2 uM measured after 12 hrs by […] reporter assay; assay type: cell-based; conditions: dose 0.5-2 µM
How it was run: (§1)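 Cells were transfected with Venus-Flag-MKK3 or Venus-Flag vector plus a firefly luciferase reporter carrying three MYC E-box sites (or a mutant E-box control) and a Renilla normalization vector. Compound in DMSO (0.5–5 µM, 0.1% DMSO final) was added 36 h post-transfection and cells were incubated 12 h more. Dual-luciferase read-out: firefly/Renilla ratio, then wild-type over mutant E-box fold.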

[6] = target: T2, MAP2K3/Myc proto-oncogene protein (Homo sapiens); test: Disruption of MKK3/MYC protein-protein interaction in human HCT-116 cells assessed as decrease in PDL1 level at 0.5 to 10 uM measured by western blot assay; assay type: cell-based; conditions: dose 0.5-10 µM
[7] = target: T2, MAP2K3/Myc proto-oncogene protein (Homo sapiens); test: Disruption of MKK3/MYC protein-protein interaction in human HCT-116 cells assessed as decrease in CDK4 level at 0.5 to 10 uM measured by western blot assay; assay type: cell-based; conditions: dose 0.5-10 µM
[8] = target: T2, MAP2K3/Myc proto-oncogene protein (Homo sapiens); test: Disruption of MKK3/MYC protein-protein interaction in human HCT-116 cells assessed as decrease in MYC level at 0.5 to 10 uM measured by western blot assay; assay type: cell-based; conditions: dose 0.5-10 µM
[9] = target: T2, MAP2K3/Myc proto-oncogene protein (Homo sapiens); test: Disruption of interaction between human recombinant GST-tagged MKK3 expressed in HEK293T cells/MYC in human HCT116 cells incubated for 30 mins by GST pull-down assay; assay type: cell-based; conditions: dose 2-5 µM
[10] = target: T2, MAP2K3/Myc proto-oncogene protein (Homo sapiens); test: Disruption of MKK3/MYC protein-protein interaction in human MDA-MB-468 cells transfected with VF-tagged MKK3 assessed as inhibition of MYC transcriptional activity measured after 12 hrs by […] reporter assay; assay type: cell-based; conditions: dose 0.5-5 µM; how it was run: as §1
[11] = target: T3, Dual specificity mitogen-activated protein kinase kinase 3 (Homo sapiens) (UniProt P46734); test: Inhibition of MKK3 in human HEK293T cells assessed as inhibition of p38 phosphorylation by western blot analysis; assay type: cell-based
T3 sequence (whole entry): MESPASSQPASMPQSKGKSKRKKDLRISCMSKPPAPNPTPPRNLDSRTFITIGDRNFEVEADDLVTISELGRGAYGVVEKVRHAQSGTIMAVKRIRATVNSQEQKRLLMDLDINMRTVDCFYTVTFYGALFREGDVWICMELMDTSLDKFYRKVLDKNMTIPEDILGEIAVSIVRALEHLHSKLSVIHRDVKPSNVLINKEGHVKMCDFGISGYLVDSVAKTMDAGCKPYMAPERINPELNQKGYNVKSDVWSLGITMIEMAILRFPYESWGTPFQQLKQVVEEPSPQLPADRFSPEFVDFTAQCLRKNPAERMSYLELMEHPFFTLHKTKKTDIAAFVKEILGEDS

[12] = target: c-Myc/c-Max (Homo sapiens) (UniProt P01106+P61244); test: Disruption of interaction between human recombinant GST-tagged MAX/VF-tagged MYC expressed in HEK293T cells at 50 uM incubated for 30 mins by GST pull-down assay; assay type: cell-based
How it was run: (§2)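 GST- and Venus-Flag-tagged human proteins were co-expressed in HEK293T cells for 48 h and lysed in 1% NP-40 buffer (HEPES pH 7.5) at 4 °C. Cleared lysates were pre-incubated 30 min with 50 µM compound or DMSO, then 75 min with glutathione sepharose. Beads were washed three times, eluted in SDS loading buffer, and analysed by Western blot.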

[13] = target: T1, MAP2K3/Myc proto-oncogene protein; test: Disruption of interaction between human recombinant GST-tagged MKK3/His-tagged MYC HLH LZ domain measured after 2 hrs by TR-FRET assay; assay type: protein assay
HEK293T = test: Disruption of interaction between human recombinant GST-tagged MKK3/VF-tagged p38 expressed in HEK293T cells at 50 uM incubated for 30 mins by GST pull-down assay; assay type: cell-based; how it was run: as §2
[14] = target: T1, MAP2K3/Myc proto-oncogene protein; test: Disruption of interaction between human recombinant GST-tagged MKK3 (1 to 210 residues)/VF-tagged MYC expressed in HEK293T cells measured after 2 hrs by TR-FRET assay; assay type: cell-based
HCT-116 [15] = test: Cytotoxicity against human HCT-116 cells assessed as reduction in cell viability measured after 72 hrs by Alamar blue assay; assay type: functional, cell-based; conditions: HCT-116, 72 h
How it was run: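 HCT116 cells in DMEM with 10% FBS at 37 °C, 5% CO2, seeded and treated next day with compound or DMSO. After 72 h, CellTiter-Blue reagent was added for 2 h at 37 °C and fluorescence read at 560 ex/590 em. Background came from medium-only wells, and viability was taken relative to DMSO control.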

[16] = target: T2, MAP2K3/Myc proto-oncogene protein (Homo sapiens); test: Disruption of interaction between human recombinant GST-tagged MKK3/VF-tagged MYC expressed in HEK293T cells at 50 uM incubated for 30 mins by GST pull-down assay; assay type: cell-based; how it was run: as §2
HCT-116 [17] = test: Inhibition of cell migration in human HCT-116 cells assessed as relative wound density at 3 uM measured after 18 hrs by scratch wound healing assay (reference value: 20%); assay type: functional; parameters: scale not given: the % may be the effect or the level left
How it was run: (§3)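 Confluent HCT116 monolayers were wounded, washed with fresh medium, and given medium with compound at set concentrations or DMSO. Live-cell imaging scanned every 2 h over 18 h, with relative wound density as the read-out. Four replicates were run.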

MDA-MB-468 = test: Inhibition of Renilla luciferase activity expressed in human MDA-MB-468 cells assessed as decrease in luminescence at 10 uM measured after 12 hrs by luminescence assay; assay type: cell-based
How it was run: (§4)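 Renilla luciferase luminescence was compared between cells treated with 10 µM compound and DMSO control, within the dual-luciferase MYC reporter set-up, using a 12 h compound incubation.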

[18] = target: T2, MAP2K3/Myc proto-oncogene protein (Homo sapiens); test: Disruption of MKK3/MYC protein-protein interaction in human MDA-MB-468 cells assessed as decrease in MYC level at 1 to 20 uM measured by western blot assay; assay type: cell-based; conditions: dose 1-20 µM
HCT-116 [19] = test: Inhibition of Renilla luciferase activity expressed in human HCT-116 cells assessed as decrease in luminescence at 10 uM measured after 12 hrs by luminescence assay; assay type: cell-based; how it was run: as §4
HCT-116 [20] = test: Inhibition of cell migration in human HCT-116 cells measured after 18 hrs by scratch wound healing assay; assay type: functional, cell-based; conditions: dose 0.75-3 µM; how it was run: as §3
HCT-116 [21] = test: Inhibition of cell migration in human HCT-116 cells at 0.75 to 3 uM by scratch wound healing assay; assay type: functional, cell-based; conditions: dose 0.75-3 µM, TDE = time-dependent effect
[22] = target: T2, MAP2K3/Myc proto-oncogene protein (Homo sapiens); test: Disruption of MKK3/MYC protein-protein interaction in human MDA-MB-468 cells assessed as decrease in PDL1 level at 1 to 20 uM measured by western blot assay; assay type: cell-based; conditions: dose 1-20 µM
[23] = target: T2, MAP2K3/Myc proto-oncogene protein (Homo sapiens); test: Disruption of MKK3/MYC protein-protein interaction in human MDA-MB-468 cells assessed as decrease in CDK4 level at 1 to 20 uM measured by western blot assay; assay type: cell-based; conditions: dose 1-20 µM

T1 sequence (P01106 whole entry, one chain of several): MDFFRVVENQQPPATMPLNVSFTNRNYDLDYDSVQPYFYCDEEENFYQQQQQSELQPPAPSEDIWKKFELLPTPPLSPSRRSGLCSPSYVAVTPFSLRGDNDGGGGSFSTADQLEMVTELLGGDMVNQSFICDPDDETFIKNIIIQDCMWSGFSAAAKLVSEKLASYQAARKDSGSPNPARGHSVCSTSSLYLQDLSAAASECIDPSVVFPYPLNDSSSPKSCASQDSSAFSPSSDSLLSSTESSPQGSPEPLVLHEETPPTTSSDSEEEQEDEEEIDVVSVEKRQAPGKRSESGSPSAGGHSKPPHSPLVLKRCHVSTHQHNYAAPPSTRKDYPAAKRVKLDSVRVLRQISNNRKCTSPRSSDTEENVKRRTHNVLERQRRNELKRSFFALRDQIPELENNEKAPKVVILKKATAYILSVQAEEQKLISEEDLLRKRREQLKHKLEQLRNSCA
T2 sequence (P01106 whole entry, looked up, one chain of several): as the sequence (P01106 whole entry, one chain of several) above
DNA (cytosine-5)-methyltransferase 1, sequence (P26358 whole entry): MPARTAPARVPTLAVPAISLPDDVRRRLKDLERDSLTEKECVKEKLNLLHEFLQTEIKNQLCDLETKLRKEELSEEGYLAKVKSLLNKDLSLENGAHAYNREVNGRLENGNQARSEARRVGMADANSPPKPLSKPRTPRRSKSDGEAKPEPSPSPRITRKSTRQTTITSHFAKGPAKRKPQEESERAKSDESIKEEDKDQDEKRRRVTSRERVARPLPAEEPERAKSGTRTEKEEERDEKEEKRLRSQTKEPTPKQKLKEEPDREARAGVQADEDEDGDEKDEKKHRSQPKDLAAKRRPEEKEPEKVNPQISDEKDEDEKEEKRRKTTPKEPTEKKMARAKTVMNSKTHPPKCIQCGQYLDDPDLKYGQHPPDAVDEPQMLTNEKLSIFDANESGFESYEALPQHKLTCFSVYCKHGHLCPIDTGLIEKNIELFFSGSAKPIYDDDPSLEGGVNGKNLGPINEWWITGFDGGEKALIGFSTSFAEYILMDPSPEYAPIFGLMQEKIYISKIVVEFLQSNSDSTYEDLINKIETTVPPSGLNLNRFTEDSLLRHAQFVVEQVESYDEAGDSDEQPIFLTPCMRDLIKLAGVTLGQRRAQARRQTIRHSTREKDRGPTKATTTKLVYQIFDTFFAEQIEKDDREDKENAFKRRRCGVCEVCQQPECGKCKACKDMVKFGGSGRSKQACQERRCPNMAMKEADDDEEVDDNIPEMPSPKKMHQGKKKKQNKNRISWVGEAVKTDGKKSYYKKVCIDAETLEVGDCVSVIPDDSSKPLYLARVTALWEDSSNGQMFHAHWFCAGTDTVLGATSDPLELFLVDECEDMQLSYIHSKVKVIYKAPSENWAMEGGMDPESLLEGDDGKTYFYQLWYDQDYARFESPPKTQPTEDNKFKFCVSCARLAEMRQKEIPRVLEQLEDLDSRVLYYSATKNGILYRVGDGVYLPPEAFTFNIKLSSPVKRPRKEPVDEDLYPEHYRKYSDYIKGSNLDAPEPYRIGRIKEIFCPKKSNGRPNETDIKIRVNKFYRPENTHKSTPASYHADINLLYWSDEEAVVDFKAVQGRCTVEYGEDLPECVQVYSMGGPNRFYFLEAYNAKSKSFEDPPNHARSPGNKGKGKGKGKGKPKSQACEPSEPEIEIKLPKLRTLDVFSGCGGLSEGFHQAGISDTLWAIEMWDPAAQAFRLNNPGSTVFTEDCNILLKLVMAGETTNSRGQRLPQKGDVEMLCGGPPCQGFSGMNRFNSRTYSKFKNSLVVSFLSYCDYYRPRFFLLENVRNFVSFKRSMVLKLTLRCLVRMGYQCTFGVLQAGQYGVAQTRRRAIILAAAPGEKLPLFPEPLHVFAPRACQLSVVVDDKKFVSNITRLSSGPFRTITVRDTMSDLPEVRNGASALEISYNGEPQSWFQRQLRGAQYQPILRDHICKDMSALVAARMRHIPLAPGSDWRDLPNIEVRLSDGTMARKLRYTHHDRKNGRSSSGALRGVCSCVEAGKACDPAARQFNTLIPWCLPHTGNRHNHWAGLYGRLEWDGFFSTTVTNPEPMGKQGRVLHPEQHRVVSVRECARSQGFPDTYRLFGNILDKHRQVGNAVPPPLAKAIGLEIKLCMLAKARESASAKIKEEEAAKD
c-Myc/c-Max (Homo sapiens), sequence (P01106 whole entry): as the sequence (P01106 whole entry, one chain of several) above
c-Myc/c-Max (Homo sapiens), sequence (P61244 2-160 partner limits assumed): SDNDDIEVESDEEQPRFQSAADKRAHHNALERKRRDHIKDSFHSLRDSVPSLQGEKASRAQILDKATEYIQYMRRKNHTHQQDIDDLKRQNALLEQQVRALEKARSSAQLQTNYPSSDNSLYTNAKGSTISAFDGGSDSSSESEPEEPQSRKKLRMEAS

Molecule `CC(C)c1cc(C(C)C)c(CC(=O)NS(=O)(=O)Oc2c(C(C)C)cccc2C(C)C)c(C(C)C)c1` [AVASIMIBE] has an IC50 [1] of 63.9 µM.

Molecule `O=C(O)C1=CC(=C(c2ccc(O)c(C(=O)O)c2)c2ccc(O)c(C(=O)O)c2)C=CC1=O` [AURINTRICARBOXYLIC ACID] has an IC50 [1] of 14.1 µM and an inhibition [2] of 58%.

With `O=C(O)[C@H](Cc1c[nH]c2ccccc12)N1C(=O)c2ccccc2C1=O` the IC50 [3] was 0.115 µM, the Activity [4] was “inactive” and the Activity [5] was “inactive”. For the same molecule, the Activity [6] was “inactive”, the Activity [7] was “inactive” and the Activity [8] was “inactive”.

For `Cc1cc(Nc2ccc(NC(=O)c3ccc(Nc4ccnc5ccccc45)cc3)cc2)nc(N)n1`, the IC50 [1] was 8.46 µM, the Activity [9] was “Dose-Dependent Effect” and the Activity [5] was “Dose-Dependent Effect”. The Activity [10] was “Dose-Dependent Effect”, the inhibition [11] was “inactive” and the Activity [12] was “inactive”. The IC50 [13] was 9.67 µM, the Activity [6] was “Active” and the Activity (HEK293T) was “inactive”. For the same molecule, the IC50 [14] was 3.8 µM, the IC50 (HCT-116 [15]) was 3.2 µM and the Activity [16] was “Active”. The Activity (HCT-116 [17]) was 8%, the Activity [7] was “Active” and the inhibition (MDA-MB-468) was “inactive”. For the same molecule, the Activity [18] was “Active”, the inhibition (HCT-116 [19]) was “inactive” and the inhibition (HCT-116 [20]) was “Dose-Dependent Effect”. The inhibition (HCT-116 [21]) was “Tde”, the inhibition [2] was 37% and the Activity [8] was “Active”. The Activity [22] was “Active” and the Activity [23] was “Active”.

`Cc1cc2c(C(C)C)c(O)c(O)c(C=O)c2c(O)c1-c1c(C)cc2c(C(C)C)c(O)c(O)c(C=O)c2c1O` was tested, and the Activity [4] was “inactive” and the inhibition [2] was 31%.
